An excerpt weighted towards active compounds, which were near 4.8% of everything screened.
UCH37 inh: human UCH37 deubiquitinating enzyme inhibition; purified proteasome/UCH37, Ub-AMC cleavage fluorescence; AID 588478; Q9Y5K5; 330,000 tested, 0.33% active; inhibition, % (concentration not given with the values);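 active = mean inhibition over replicate wells above about 20%, limit read from the data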;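 also: 0% = compound-free wells with enzyme and 100% = wells lacking proteasome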
Target sequence (Q9Y5K5 whole entry, looked up): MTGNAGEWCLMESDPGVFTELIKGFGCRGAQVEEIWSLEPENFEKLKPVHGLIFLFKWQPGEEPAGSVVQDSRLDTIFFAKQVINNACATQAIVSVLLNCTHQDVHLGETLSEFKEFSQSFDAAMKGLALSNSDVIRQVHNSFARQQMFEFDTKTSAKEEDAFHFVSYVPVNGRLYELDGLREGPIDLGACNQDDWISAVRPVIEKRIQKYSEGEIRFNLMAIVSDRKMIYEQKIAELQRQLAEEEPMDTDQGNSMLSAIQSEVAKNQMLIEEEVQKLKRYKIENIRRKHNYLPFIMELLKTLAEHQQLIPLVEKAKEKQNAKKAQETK
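Material: Human UCH37 enzyme supplied as purified proteasome complex | Schedule: 30 min preincubation with enzyme, 25 min cleavage at room temperature | Detection: AMC fluorescence 355/460 nm | Measure: % inhibition of Ub-AMC cleavage fluorescence | Controls: Wells without proteasome as full block, compound-free enzyme plus substrate as uninhibited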
GRIN3A LBD mod: modulators (binders) of human NR3A ligand-binding domain | 340,000 tested, 2.5% active | NR3A LBD differential scanning fluorimetry, Tm shift; 0% = protein alone, 100% = glycine-bound protein | Tm shift relative to glycine control, % at 25 µM;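 active = melting temperature shift of at least 10% of the positive control shift, at one fixed dose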
PAFAH2 FP inh: inhibitors of human PAFAH2; inhibition, % at 3.39 µM; AID 492956; recombinant PAFAH2, FP-rhodamine activity probe, fluorescence polarization; 340,000 tested, 0.99% active;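 active = inhibition above the mean over all tested compounds plus 3 SD, cut at about 30% in these data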;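 also: inhibitors block probe labeling of enzyme so polarization drops; 0% = enzyme with DMSO and 100% = wells lacking PAFAH2 protein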
PAFAH1B2 FP inh: blocks human PAF acetylhydrolase 1b catalytic subunit 2 | 340,000 tested, 1.2% active | inhibition, % at 3.39 µM | recombinant PAFAH1B2, FP-rhodamine activity probe, fluorescence polarization | P68402 | AID 492953;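 active = inhibition above the mean of all tested compounds plus 3 SD, cut at about 24% in these data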;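 also: 0% = enzyme with DMSO and 100% = wells lacking PAFAH1B2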
pPAFAH inh: inhibitors of human plasma PAF acetylhydrolase (pPAFAH) | Q13093 | recombinant pPAFAH, FP-rhodamine probe fluorescence polarization | 330,000 tested, 1.5% active | inhibition, % at 3.39 µM;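 active = inhibition above the mean inhibition across the screen plus 3 SD, cut at about 25% in these data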;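 also: inhibitors block binding of the rhodamine activity-based probe so polarization drops; 0% = enzyme with DMSO and 100% = wells lacking pPAFAH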
PAFAH1B3 inh: PAFAH1B3 (human) inhibition; inhibition, % at 3.39 µM; 340,000 tested, 0.28% active; recombinant PAFAH1B3, FP-rhodamine probe, fluorescence polarization; Q15102;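 active = inhibition above the screen-wide average of all tested compounds plus 3 SD, cut at about 25% in these data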;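 also: 0% = enzyme with DMSO only and 100% = wells lacking PAFAH1B3 protein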
Target sequence (Q15102 whole entry, looked up): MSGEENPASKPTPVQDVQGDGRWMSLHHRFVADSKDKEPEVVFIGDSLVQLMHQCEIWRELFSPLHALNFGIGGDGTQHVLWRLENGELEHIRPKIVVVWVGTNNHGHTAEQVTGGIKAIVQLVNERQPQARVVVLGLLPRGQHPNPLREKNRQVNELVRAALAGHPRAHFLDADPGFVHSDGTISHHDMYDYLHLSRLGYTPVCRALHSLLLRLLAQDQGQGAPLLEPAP
* = called active by the depositor; nt = no result given.

SMILES | UCH37 inh | GRIN3A LBD mod | PAFAH2 FP inh | PAFAH1B2 FP inh | pPAFAH inh | PAFAH1B3 inh
CC(C)(C)c1ccc(OCC(=O)N(Cc2cccs2)C2CCS(=O)(=O)C2)cc1 (centres undefined) | 1 | 2 | 11 | 29* | 3 | 2
O=C(O)CSc1cc(NS(=O)(=O)c2ccc(Br)cc2)c2ccccc2c1O | nt | -27 | 42* | 52* | 16 | 63*
Oc1ccccc1Nc1nc(NCc2ccco2)c2ccccc2n1 | nt | 24* | 5 | 1 | 8 | 12
O=C(NN=Cc1ccc[nH]1)c1ccc(Cl)cc1 | 6 | nt | nt | nt | nt | nt
CCOC(=O)c1ccc(NC(=O)/C=C/c2cccs2)cc1 | 1 | 23* | 0 | 3 | -2 | -5
COc1ccc(C)cc1Nc1n[n+](-c2ccccc2)c(-c2ccc(OC)c(OC)c2OC)s1 | 6 | 0 | 6 | -1 | 10 | 11
CN(C)c1ccc(C=c2c3cc(O)ccc3n3c2cc(-c2ccccc2)[n+]3C)cc1 | nt | 3 | -38 | -10 | nt | 8
CC(C)c1ccc(NC(=O)c2ccc(NC3=NC4CS(=O)(=O)CC4S3)cc2)cc1 (centres undefined) | 5 | 16* | -5 | 11 | 8 | -4
OCCCn1c(CCNc2nc(-c3ccc(Cl)cc3)cs2)nc2cc(C(F)(F)F)ccc21 | nt | 6 | 6 | 27* | 7 | 5
O=C(NN=Cc1ccc2c(c1)OCO2)c1ccc(Br)o1 | -16 | nt | nt | nt | nt | nt
CC(/C=C1\SC(=S)N(NC(=O)c2ccc(C)cc2)C1=O)=C\c1ccccc1 | 8 | 3 | -26 | 1 | -3 | -12
COC(=O)[C@H](CCSC)NC(=O)Nc1cccc(Br)c1 | 3 | 17* | 8 | 6 | -4 | 6
Cc1ccc(NC(=S)NNC(=S)Nc2cccc(C(F)(F)F)c2)cc1 | nt | 34* | 4 | 7 | 8 | 17
O=C(N/N=C/c1ccc(-c2cccc(C(F)(F)F)c2)o1)c1ccccc1O | nt | 20* | -14 | 7 | 7 | 6
O=C(CCN1CCN(S(=O)(=O)c2ccc(Br)cc2)CC1)Nc1ccccc1F | 1 | -3 | -5 | 25* | 5 | 8
COc1c(Br)cc(Br)cc1C=NNC(=O)c1cccnc1 | 7 | nt | nt | nt | nt | nt
CCOc1ccc(NC(=S)N(CCOC)C2CCN(C(C)C)CC2)cc1 | -2 | 10* | 3 | 3 | 11 | 9
Cc1ccc(CCNC(=O)C2CCC(=O)N2C2CCCC2)cc1 (centres undefined) | 3 | -1 | -2 | 27* | -1 | -9
O=C1CC(C(=O)Nc2ccc(Br)cc2)S/C(=N\N=Cc2ccco2)N1 (centres undefined) | 8 | nt | nt | nt | nt | nt
Cn1c(Cc2cccs2)nnc1SCC(=O)Nc1ccc(C(N)=O)cc1 | 0 | 0 | -9 | -3 | 2 | -11
CCC(=O)Nc1ccc(NC(=S)NC(=O)/C=C/c2ccccc2)cc1 | 11 | 15* | 4 | -2 | 0 | -3
COc1ccc(C=Nn2cnc3c([nH]c4ccccc43)c2=O)cc1CO | -14 | nt | nt | nt | nt | nt
Cc1ccc(-c2nnc(-c3cccc(NC(=O)c4cccs4)c3)o2)cc1 | 3 | 20* | -10 | 6 | -33 | -8
O=S(=O)(Nc1ccc(-c2csc(-c3ccccc3)n2)cc1)c1ccc(F)cc1 | 2 | 22* | -23 | -14 | -16 | -25
CC1CCCCC1=NNc1ccc([N+](=O)[O-])cc1[N+](=O)[O-] (centres undefined) | 0 | nt | nt | nt | nt | nt
SMILES | UCH37 inh | GRIN3A LBD mod | PAFAH2 FP inh | PAFAH1B2 FP inh | pPAFAH inh | PAFAH1B3 inh
O=C(N/N=C/c1cc([N+](=O)[O-])ccc1O)c1cc(-c2ccccc2)nc2ccccc12 | nt | 21* | 11 | 2 | 6 | 9
O=C(Nc1nnc(Cc2ccc([N+](=O)[O-])cc2)s1)Nc1ccccc1F | 5 | -6 | -7 | -6 | 3 | -3
CC(=O)Nc1cccc(NS(=O)(=O)c2c(C)noc2C)c1 | 0 | -1 | -2 | 4 | -2 | 3
O=[N+]([O-])c1ccc(/C=N/NC(=S)Nc2ccc(Cl)cc2Cl)s1 | nt | 11* | 5 | 6 | 12 | 6
CC(CC(=O)Nc1cccnc1)=NNC(=O)C(=O)NC(C)C | 5 | nt | nt | nt | nt | nt
Cc1cc(C)nc(SCC(=O)N/N=C/c2cc(C)n(-c3ccccc3C)c2C)n1 | nt | 11* | 11 | 2 | 10 | 2
Cc1ccccc1-c1nc2ccccc2c(=O)n1N=Cc1ccccc1[N+](=O)[O-] | 3 | nt | nt | nt | nt | nt
O=C(NN1C(=O)C2C(c3ccccc3)C=CC(c3ccccc3)C2C1=O)c1cccc(Br)c1 (centres undefined) | 4 | 20* | -21 | -7 | -7 | 4
Cc1ccc(S(=O)(=O)Nc2ccc(C(=O)Nc3ccncc3)cc2)cc1 | -1 | -25 | -13 | 5 | 1 | 5
CCn1nc(C)c(C=NNC(=O)c2ccc3c(c2)OCO3)c1C | 2 | nt | nt | nt | nt | nt
Cc1cccc(C(=O)Nc2ccc(S(=O)(=O)Nc3nc(C)cc(C)n3)cc2)c1 | 4 | 13* | 1 | 3 | 8 | 7
O=C1S/C(=C\c2ccc(O)c([N+](=O)[O-])c2)C(=O)N1Cc1cccc([N+](=O)[O-])c1 | nt | 3 | nt | nt | 21 | nt
O=C(NN=Cc1ccco1)c1cc2ccccc2o1 | 9 | nt | nt | nt | nt | nt
CC(C)C(=O)Nc1ccc(NC(=S)NC(=O)c2cc3ccccc3o2)cc1 | 3 | 17* | -7 | -2 | -4 | -3
Cc1ccc(NC(=O)CC2Nc3ccccc3NC2=O)cc1Cl (centres undefined) | nt | 10* | -7 | 5 | nt | 13
COc1ccccc1C=NNC(=O)c1nnn(-c2nonc2N)c1-c1ccccc1 | -3 | nt | nt | nt | nt | nt
CC(C)C(=O)Nc1csc(C(F)(F)F)c1-c1ccccc1 | 5 | 1 | 1 | 27* | 4 | 0
COc1ccc(C2=CC3=C(Br)C(=O)C(C)(OC(=O)c4ccco4)C(=O)C3=CO2)cc1 (centres undefined) | 1 | -6 | 20 | 10 | 23 | 7
Cc1cc(Nc2ccccc2)nn1C(=O)c1ccccc1 | -3 | -2 | 6 | 6 | 13 | 17
CC(C)(C)NC(=O)c1ccccc1NC(=O)c1ccc2c(c1)OCO2 | -1 | -1 | 3 | 0 | 2 | 6
CC(=O)Nc1ccc(-c2cc(-c3ccc(NC(C)=O)cc3)nc(-c3ccccc3)n2)cc1 | -197 | nt | -76 | -31 | -7 | -52
Nc1ccc(-c2cc(-c3cccc(N)c3)nc(-c3ccccc3)n2)cc1 | -45 | 22* | -1 | 1 | 6 | 5
Oc1ccc(C=NNc2cc(N3CCOCC3)nc(N3CCOCC3)n2)c(O)c1 | 7 | nt | nt | nt | nt | nt
CN(C)N=Cc1ccc(Sc2ccccc2[N+](=O)[O-])o1 | 3 | nt | nt | nt | nt | nt
O=C(Nc1cc(S(=O)(=O)Nc2ccccc2Cl)ccc1O)c1sc2cc(Cl)ccc2c1Cl | -13 | 150* | -8 | 0 | 1 | -9

Assay outcomes: PubChem BioAssay, several laboratories
